The subject of data set [1] is HUVEC. Briefly: Immunomodulatory activity in HUVEC assessed as inhibition of IFNgamma-induced HLA-E expression at 10 uM pretreated for 1 hr followed by IFNgamma stimulation and measured after 48 hrs by immunostaining based flow cytometry relative to control. In kind it is functional. The gist of the method: (§1)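 Endothelial cells were stimulated with IFNγ to upregulate MHC class II and HLA-E in the presence of test agent at 10 μM. Surface expression was measured by flow cytometry.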
Background: In flow cytometry, cells or beads pass a laser one at a time.

Data set [2] deals with HUVEC. Briefly: Immunomodulatory activity in HUVEC assessed as inhibition of IFNgamma-induced MHC-1 expression at 10 uM pretreated for 1 hr followed by IFNgamma stimulation and measured after 48 hrs by immunostaining based flow cytometry relative to control. In kind it is functional. Put shortly: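 Cultured vascular endothelial cells were stimulated with IFNγ to upregulate MHC molecules (MHC class I, class II, HLA-E) in the presence of the test compound at 10 μM. Surface expression of MHC was then quantified by flow cytometry.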

For data set [3], the system named is HUVEC. Description: Immunomodulatory activity in HUVEC assessed as inhibition of IFNgamma-induced MICA expression at 10 uM pretreated for 1 hr followed by IFNgamma stimulation and measured after 48 hrs by immunostaining based flow cytometry relative to control. In kind it is functional.
Data set [4] concerns HUVEC. Description: Immunomodulatory activity in HUVEC assessed as inhibition of IFNgamma-induced HLA-DR expression at 10 uM pretreated for 1 hr followed by IFNgamma stimulation and measured after 48 hrs by immunostaining based flow cytometry relative to control. Type of data set: functional. Put shortly: as §1
The test system of data set [5] is HUVEC. Description: Reduction in basal MICA expression in HUVEC at 10 uM measured after 1 hr by immunostaining based flow cytometry. Type of data set: ADME, cell-based. The settings on record: human. Also on record: scale not given: the % may be the effect or the level left.
In data set [6] the test system is HUVEC. Briefly: Effect on HLA-DR expression in HUVEC at 10 uM measured after 1 hr by immunostaining based flow cytometry. Type of data set: ADME, cell-based. To be noted: human.
Data set [7] deals with HUVEC. Briefly: Effect on HLA-E expression in HUVEC at 10 uM measured after 1 hr by immunostaining based flow cytometry. In kind it is ADME, cell-based. The settings on record: human.
The subject of data set [8] is HUVEC. Description: Immunomodulatory activity in HUVEC assessed as inhibition of TNFalpha-induced VCAM1 expression at 5 to 50 uM measured by ELISA relative to control. Type of data set: functional, Homo sapiens. The gist of the method: (§2)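 Cell-based ELISA on cultured vascular endothelial cells quantifying surface molecules. Cells were stimulated with TNF to induce VCAM-1 and MICA, or with IFNγ to induce MHC class I. Test agents were present at 5, 25 and 50 μM.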
In general terms: ELISA stands for enzyme-linked immunosorbent assay.

Data set [9] relates to HUVEC. Description: Immunomodulatory activity in HUVEC assessed as inhibition of TNFalpha-induced MICA expression at 5 to 50 uM measured by ELISA relative to control. Type of data set: functional, Homo sapiens. Put shortly:
as §2

For data set [10], the system named is HUVEC. Briefly: Immunomodulatory activity in HUVEC assessed as inhibition of IFNgamma-induced MHC1 expression at 5 to 50 uM measured by ELISA relative to control. Type of data set: functional, Homo sapiens. The gist of the method:
as §2

Data set [11] concerns HUVEC. Briefly: Effect on MHC-1 expression in HUVEC at 10 uM measured after 1 hr by immunostaining based flow cytometry. In kind it is ADME, cell-based. The settings on record: human.

SMILES strings stand for the structures. Active and inactive are the calls of the source. The calls are words filed in the database; no cut-off is given here. Where only a bound is given, the exact number is not on record here.

For the compound `COc1cc(-c2ccccc2)cc2c1C[C@@H](C(C)(C)O)O2`, the outcome in the data set with HUVEC [1] (Homo sapiens), in the data set with HUVEC [2] (Homo sapiens), with HUVEC [3] (Homo sapiens) and in the data set with HUVEC [4] (Homo sapiens) was inactive.
`COc1cc(C2Oc3c(OC)cc4c(=O)c5ccccc5oc4c3OC2CO)ccc1O` (configuration not stated): the outcome in the data set on HUVEC [1] (Homo sapiens), in the data set on HUVEC [2] (Homo sapiens), in the data set on HUVEC [3] (Homo sapiens) and in the data set with HUVEC [4] (Homo sapiens) was inactive.
On to `COc1c(O)ccc2c(=O)c3c(O)cc4c(c3oc12)C(C)(C)C(C)O4` (configuration not stated), for which the Activity in the data set with HUVEC [1] is on record as 40%; in the data set with HUVEC [5] it was 25%; with HUVEC [6], “Non-Toxic”; in the data set on HUVEC [7], “Non-Toxic”; in the data set on HUVEC [3], 24%; with HUVEC [4] it was 25%. Further, the Activity result in the data set on HUVEC [11] was “Non-Toxic”. Besides, the figures for the “inhibition (INH)” value in the data set on HUVEC [8], in the data set on HUVEC [9] and in the data set on HUVEC [10] were more than 50%, less than 10% and 10 - 25%, respectively.
For the compound `COc1cc2oc3cc(O)cc(O)c3c(=O)c2c2c1OC(C)(C)C=C2`, the outcome with HUVEC [1] (Homo sapiens), with HUVEC [2] (Homo sapiens), with HUVEC [3] (Homo sapiens) and in the data set on HUVEC [4] (Homo sapiens) was inactive.
With `COc1cc(-c2ccccc2)cc2c1C[C@H](O)C(C)(C)O2`, the result in the data set on HUVEC [1] (Homo sapiens), in the data set on HUVEC [2] (Homo sapiens), with HUVEC [3] (Homo sapiens) and in the data set on HUVEC [4] (Homo sapiens) was inactive.
For `O.O=P(O)(O)C(O)(Cn1ccnc1)P(=O)(O)O` [ZOLEDRONIC ACID], the Activity with HUVEC [2] came out at 67%.

For the origin of these results see ChEMBL document CHEMBL4145656, “Additional Insights into Hypericum perforatum Content: Isolation, Total Synthesis, and Absolute Configuration of Hyperbiphenyls A and B from Immunomodulatory Root Extracts” (J Nat Prod, 2018).
